ChEMBL document CHEMBL1129639, “Synthesis and cardiotonic activity of novel pyrimidine derivatives: crystallographic and quantum chemical studies” (J Med Chem, 1996)

Experiments:
Format in all cases: functional
Cavia porcellus [1] = organism: Cavia porcellus; assay: Effect on the contractile force of spontaneously beating atria from Reserpine-treated guinea pigs as percentage variation from the control at concentration of 10E-5 M
Procedure, shortened: (§1)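 Atria from reserpine-treated guinea pigs (reserpine 2 mg/kg ip, 48 and 24 h before death; only tyramine-unresponsive preparations used). Bath solution at 29 °C, gassed 95% O2/5% CO2, pH 7.5, resting tension […]. After 90 min equilibration, compound added cumulatively, 5 min per concentration. Isometric developed-tension amplitude or beating rate given as % variation from untreated control. Mean ± SEM, 6-10 assays.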

Cavia porcellus [2] = organism: Cavia porcellus; assay: Effect on the contractile force of spontaneously beating atria from Reserpine-treated guinea pigs as percentage variation from the control at concentration of 10E-6 M; procedure, shortened: as §1
Cavia porcellus [3] = organism: Cavia porcellus; assay: Effect on the contractile force of spontaneously beating atria from Reserpine-treated guinea pigs as percentage variation from the control at concentration of 3 x 10E-4 M; procedure, shortened: as §1
Cavia porcellus [4] = organism: Cavia porcellus; assay: Effect on the contractile force of spontaneously beating atria from Reserpine-treated guinea pigs as percentage variation from the control at concentration of 3 x 10E-5 M; procedure, shortened: as §1
Cavia porcellus [5] = organism: Cavia porcellus; assay: Effect on the contractile force of spontaneously beating atria from Reserpine-treated guinea pigs as percentage variation from the control at concentration of 3 x 10E-6 M; procedure, shortened: as §1
Cavia porcellus [6] = organism: Cavia porcellus; assay: Compound was evaluated for its effect on the frequency rate of spontaneously beating atria from Reserpine-treated guinea pigs as percentage variation from the control at different concentration of 10E-3 M; procedure, shortened: as §1
Cavia porcellus [7] = organism: Cavia porcellus; assay: Compound was evaluated for its effect on the frequency rate of spontaneously beating atria from Reserpine-treated guinea pigs as percentage variation from the control at different concentration of 10E-4 M; procedure, shortened: as §1
Cavia porcellus [8] = organism: Cavia porcellus; assay: Compound was evaluated for its effect on the frequency rate of spontaneously beating atria from Reserpine-treated guinea pigs as percentage variation from the control at different concentration of 10E-5 M; procedure, shortened: as §1
Cavia porcellus [9] = organism: Cavia porcellus; assay: Compound was evaluated for its effect on the frequency rate of spontaneously beating atria from Reserpine-treated guinea pigs as percentage variation from the control at different concentration of 10E-6 M; procedure, shortened: as §1
Cavia porcellus [10] = organism: Cavia porcellus; assay: Compound was evaluated for its effect on the frequency rate of spontaneously beating atria from Reserpine-treated guinea pigs as percentage variation from the control at different concentration of 3 x 10E-4 M; procedure, shortened: as §1
Cavia porcellus [11] = organism: Cavia porcellus; assay: Compound was evaluated for its effect on the frequency rate of spontaneously beating atria from Reserpine-treated guinea pigs as percentage variation from the control at different concentration of 3 x 10E-5 M; procedure, shortened: as §1
Cavia porcellus [12] = organism: Cavia porcellus; assay: Compound was evaluated for its effect on the frequency rate of spontaneously beating atria from Reserpine-treated guinea pigs as percentage variation from the control at different concentration of 3 x10E-6 M; procedure, shortened: as §1
Cavia porcellus [13] = organism: Cavia porcellus; assay: Effect on the contractile force of spontaneously beating atria from Reserpine-treated guinea pigs as percentage variation from the control at concentration of 10E-3 M; procedure, shortened: as §1
Cavia porcellus [14] = organism: Cavia porcellus; assay: Effect on the contractile force of spontaneously beating atria from Reserpine treated guinea pigs as percentage variation from the control at concentration of 10E-4 M; procedure, shortened: as §1
Cavia porcellus [15] = organism: Cavia porcellus; assay: Effect on the frequency rate of spontaneously beating atria from Reserpine-treated guinea pigs as percentage variation from the control at concentration of 10E-3 M; procedure, shortened: as §1
Cavia porcellus [16] = organism: Cavia porcellus; assay: Effect on the frequency rate of spontaneously beating atria from Reserpine-treated guinea pigs as percentage variation from the control at concentration of 10E-4 M; procedure, shortened: as §1
Cavia porcellus [17] = organism: Cavia porcellus; assay: Effect on the frequency rate of spontaneously beating atria from Reserpine-treated guinea pigs as percentage variation from the control at concentration of 10E-5 M; procedure, shortened: as §1
Cavia porcellus [18] = organism: Cavia porcellus; assay: Compound was evaluated for its effect on the frequency rate of spontaneously beating atria from Reserpine-treated guinea pigs as percentage variation from the control at concentration of 10e-6 M; procedure, shortened: as §1
Cavia porcellus [19] = organism: Cavia porcellus; assay: Compound was evaluated for its effect on the frequency rate of spontaneously beating atria from Reserpine-treated guinea pigs as percentage variation from the control at concentration of 3 x 10E-4 M; procedure, shortened: as §1
Cavia porcellus [20] = organism: Cavia porcellus; assay: Compound was evaluated for its effect on the frequency rate of spontaneously beating atria from Reserpine-treated guinea pigs as percentage variation from the control at concentration of 3 x 10E-5 M; procedure, shortened: as §1
Cavia porcellus [21] = organism: Cavia porcellus; assay: Compound was evaluated for its effect on the frequency rate of spontaneously beating atria from Reserpine-treated guinea pigs as percentage variation from the control at concentration of 3 x 10E-6 M; procedure, shortened: as §1
Cavia porcellus [22] = organism: Cavia porcellus; assay: Compound was evaluated for its effect on the contractile force of spontaneously beating atria from Reserpine-treated guinea pigs as percentage variation from the control at concentration 10E-3 M; procedure, shortened: as §1

## CN(C)c1ncccn1
Cavia porcellus [1]
  Variation: 9.17%
Cavia porcellus [2]
  Variation: 0%
Cavia porcellus [3]
  Variation: 37.73%
Cavia porcellus [4]
  Variation: 11.63%
Cavia porcellus [5]
  Variation: 4.92%
Cavia porcellus [6]
  Variation: 25.17%
Cavia porcellus [7]
  Variation: 9.72%
Cavia porcellus [8]
  Variation: 1.33%
Cavia porcellus [9]
  Variation: 0%
Cavia porcellus [10]
  Variation: 17.44%
Cavia porcellus [11]
  Variation: 3.72%
Cavia porcellus [12]
  Variation: 0%
Cavia porcellus [13]
  Variation: 41.66%
Cavia porcellus [14]
  Variation: 15.08%

## CCOC(=O)c1cnc(N(C)C)nc1C
Cavia porcellus [1]
  Variation: 9.91%
Cavia porcellus [2]
  Variation: 2.79%
Cavia porcellus [3]
  Variation: -25.87%
Cavia porcellus [4]
  Variation: 15.88%
Cavia porcellus [5]
  Variation: 7.12%
Cavia porcellus [15]
  Variation: -17.85%
Cavia porcellus [16]
  Variation: 7.14%
Cavia porcellus [17]
  Variation: 0%
Cavia porcellus [18]
  Variation: -3.57%
Cavia porcellus [19]
  Variation: 10.71%
Cavia porcellus [20]
  Variation: 3.57%
Cavia porcellus [21]
  Variation: 0%
Cavia porcellus [22]
  Variation: -49.52%
Cavia porcellus [14]
  Variation: -21.41%
